Assay results taken from ChEMBL document CHEMBL3352538, “Vascular L-type Ca²⁺ channel blocking activity of sulfur-containing indole alkaloids from Glycosmis petelotii” (J Nat Prod, 2014).

Experiments:
[1] = target: T1, Voltage-gated L-type calcium channel (Rattus norvegicus, UniProt P22002+Q02485+P27732); experiment: Inhibition of L-type calcium channel in endothelium-denuded Wistar rat aorta rings assessed as relaxation of 60 mM K+-induced contraction; details: for inhibition (INH): rat
[2] = target: T1, Voltage-gated L-type calcium channel; experiment: Inhibition of L-type calcium channel in endothelium-denuded Wistar rat aorta rings assessed as relaxation of phenylephrine-induced contraction; details: for inhibition (INH): rat
[3] = target: T1, Voltage-gated L-type calcium channel; experiment: Inhibition of L-type calcium channel in Wistar rat tail artery myocytes assessed as reduction in L-type Ba(2+) current at Vh of -50 mV; details: for inhibition (INH): rat
[4] = target: T1, Voltage-gated L-type calcium channel; experiment: Inhibition of L-type calcium channel in endothelium-intact Wistar rat aorta rings assessed as relaxation of 0.3 uM phenylephrine-induced contraction
[5] = target: T1, Voltage-gated L-type calcium channel; experiment: Inhibition of L-type calcium channel in endothelium-denuded Wistar rat aorta rings assessed as relaxation of 30 mM K+-induced contraction
Summary of the method: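 Endothelium-denuded rat aorta rings, isometric tension, equilibrated 60 min in PSS gassed with 95% O2/5% CO2 (pH 7.4). Contracted with 0.3 μM phenylephrine, or 30 or 60 mM K+ (KCl replacing NaCl).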

[6] = target: T1, Voltage-gated L-type calcium channel; experiment: Inhibition of L-type calcium channel in endothelium-denuded Wistar rat aorta rings depolarized with 60 mM K+ solution assessed as relaxation of Ca2+-induced contraction
Summary of the method: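 Endothelium-denuded rings stimulated with 60 mM K+ for 15 min, then washed 90 min in Ca2+-free PSS with 1 mM EGTA, and stores emptied with 0.3 μM phenylephrine. Depolarized in Ca2+-free 60 mM K+ PSS, then cumulative Ca2+ (0.03−3 mM). Test substance or vehicle present 30 min before and throughout.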

[7] = target: T1, Voltage-gated L-type calcium channel; experiment: Inhibition of L-type calcium channel in endothelium-denuded Wistar rat aorta rings depolarized with 60 mM K+ solution assessed as relaxation of Ca2+-induced contraction at 12 and 40 uM in presence of 10 nM calcium channel agonist (S)-(-)Bay K 8644
Summary of the method: (§1)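 Following the cumulative Ca2+ (0.03−3 mM) curve in endothelium-denuded rings depolarized with Ca2+-free 60 mM K+ PSS, with compound or vehicle present from 30 min beforehand, 10 nM (S)-(−)-Bay K 8644 was added after the last Ca2+ addition. Tone expressed as % of the response to 60 mM K+; mean ± SE, n = 4−17.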

[8] = target: T1, Voltage-gated L-type calcium channel; experiment: Inhibition of L-type calcium channel in Wistar rat aorta rings assessed as relaxation of phenylephrine-induced contraction in Ca2+ free medium
Summary of the method: (§2)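 Rings in Ca2+-free PSS with 1 mM EGTA for 15 min, then 30 min incubation with vehicle or alkaloid. Contraction to 10 μM phenylephrine reflects sarcoplasmic reticulum Ca2+ release; 3.5 mM Ca2+ is then re-added with phenylephrine still present to index Ca2+ influx. Washed 45 min and repeated at a higher concentration. Expressed as % of 0.3 μM phenylephrine contraction in PSS.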

[9] = target: T1, Voltage-gated L-type calcium channel; experiment: Inhibition of L-type calcium channel in endothelium-denuded Wistar rat aorta rings depolarized with 60 mM K+ solution assessed as relaxation of Ca2+-induced contraction at 43 and 128 uM in presence of 10 nM calcium channel agonist (S)-(-)Bay K 8644; summary of the method: as §1
[10] = target: T1, Voltage-gated L-type calcium channel; experiment: Inhibition of L-type calcium channel in Wistar rat aorta rings assessed as relaxation of phenylephrine-induced contraction in Ca2+ restored medium; summary of the method: as §2

SMILES | inhibition (INH) [1] | inhibition (INH) [2] | inhibition (INH) [3] | inhibition (INH) ([4]; rat) | pIC50 [1] | pIC50 [5] | pIC50 [2] | inhibition (INH) [6] | inhibition (INH) [7] | inhibition (INH) [8] | IC50 [3] [µM] | pIC50 [4] | inhibition (INH) [9] | inhibition (INH) [10]
COc1ccc(CCN(C)CCCC(C#N)(c2ccc(OC)c(OC)c2)C(C)C)cc1OC (stereo not given) | Dose-dependent effect | Dose-dependent effect | Dose-dependent effect | Dose-dependent effect | – | – | – | – | – | – | – | – | – | –
CSC(=O)N(C)CCc1c[nH]c2ccccc12 | Dose-dependent effect | Dose-dependent effect | Dose-dependent effect | – | 4.8 | 4.5 | 4.7 | Dose-dependent effect | Not Active | Not Active | 251 | 4.4 | – | –
CSC(=O)NCCc1c[nH]c2ccccc12 | Dose-dependent effect | Dose-dependent effect | – | – | 4.1 | 3.9 | 4.3 | Dose-dependent effect | – | Not Active | – | 4.2 | Not Active | Active
